According to ChEMBL document CHEMBL3352313 (J Med Chem, 2014):
pEC50: −log10 of the molar value.

Experiments:
[1] = biological target: T1, Muscarinic acetylcholine receptor M5 (Homo sapiens, UniProt P08912); experiment: Positive allosteric modulator activity at human muscarinic acetylcholine receptor subtype 5 expressed in CHO cells by calcium mobilization assay; format: functional, cell-based; details: for pEC50: read-out: EC50; for EC50: cho
T1 sequence (P08912 whole entry): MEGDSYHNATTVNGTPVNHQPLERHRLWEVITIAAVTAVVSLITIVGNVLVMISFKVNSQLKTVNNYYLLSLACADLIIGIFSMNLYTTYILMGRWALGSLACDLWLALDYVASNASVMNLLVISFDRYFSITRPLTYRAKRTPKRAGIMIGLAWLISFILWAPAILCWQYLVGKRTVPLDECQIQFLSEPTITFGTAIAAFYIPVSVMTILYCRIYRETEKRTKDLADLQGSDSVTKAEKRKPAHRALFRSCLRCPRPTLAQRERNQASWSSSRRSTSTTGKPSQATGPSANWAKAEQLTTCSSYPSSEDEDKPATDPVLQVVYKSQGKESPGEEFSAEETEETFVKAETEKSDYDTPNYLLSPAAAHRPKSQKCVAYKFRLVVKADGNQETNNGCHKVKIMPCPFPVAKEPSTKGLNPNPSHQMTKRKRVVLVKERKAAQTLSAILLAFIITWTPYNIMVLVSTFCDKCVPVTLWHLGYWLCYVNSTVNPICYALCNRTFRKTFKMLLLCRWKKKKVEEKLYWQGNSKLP

[2] = biological target: T2, Muscarinic acetylcholine receptor M5 (Homo sapiens) (UniProt P08912); experiment: Positive allosteric modulator activity at human muscarinic acetylcholine receptor subtype 5 expressed in CHO cells by calcium mobilization assay relative to acetylcholine; format: functional, cell-based
T2 sequence (whole entry): T1 sequence (P08912 whole entry)

[3] = biological target: T2, Muscarinic acetylcholine receptor M5 (Homo sapiens); experiment: Positive allosteric modulator activity at human muscarinic acetylcholine receptor subtype 5 expressed in CHO cells assessed as fold shift in acetylcholine-induced response at 10 uM by calcium mobilization assay; format: functional, cell-based
Procedure, shortened: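 In hM5 CHO cells by calcium mobilization, PAM at a fixed 10 μM or vehicle is added before an ACh concentration-response curve. Fold shift is the ratio of ACh potency without PAM to potency with PAM.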

[4] = biological target: T2, Muscarinic acetylcholine receptor M5 (Homo sapiens); experiment: Displacement of [3H]NMS from human muscarinic acetylcholine receptor subtype 5 expressed in CHO cell membranes assessed as radioligand binding level by scintillation counting method
[5] = Intrinsic clearance in rat liver microsomes; format: ADME; details: read-out: CLH
Procedure, shortened: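 Microsomal intrinsic clearance, used in the well-stirred model of organ clearance, not corrected for plasma fraction unbound, to predict hepatic clearance.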

pEC50 [1]	%max [2] [%]	SMILES	other results
5.25	59	CCN(Cc1cccc(C(F)(F)F)c1)C(=O)C1CCN(S(=O)(=O)c2ccc3cn[nH]c3c2)CC1	
6.46	78	CCN(Cc1ccccc1Cl)C(=O)C1CCN(S(=O)(=O)c2ccc3[nH]ncc3c2)CC1	
6.06	78	CCN(Cc1cccc(C)c1)C(=O)C1CCN(S(=O)(=O)c2ccc3cn[nH]c3c2)CC1	
5.82	89	CCN(Cc1cccc(F)c1)C(=O)C1CCN(S(=O)(=O)c2ccc3cn[nH]c3c2)CC1	
5.48	84	CCN(Cc1ccccc1)C(=O)C1CCN(S(=O)(=O)c2ccc(OC)cc2)CC1	
5.13	93	CCN(Cc1ccccc1)C(=O)C1CCN(S(=O)(=O)c2ccc3c(c2)OCO3)CC1	
5.77	86	CCN(Cc1ccccc1)C(=O)C1CCN(S(=O)(=O)c2ccc3cn[nH]c3c2)CC1	fold change (FC) [3]: 4.8
5.80	86	CCN(Cc1ccccc1)C(=O)C1CCN(S(=O)(=O)c2ccc3[nH]ncc3c2)CC1	fold change (FC) [3]: 5.4
6.32	92	CCN(Cc1ccccc1C(F)(F)F)C(=O)C1CCN(S(=O)(=O)c2ccc3cn[nH]c3c2)CC1	fold change (FC) [3]: 7
6.12	92	CCN(Cc1ccccc1OC)C(=O)C1CCN(S(=O)(=O)c2ccc3cn[nH]c3c2)CC1	
6.13	86	CCN(C(=O)C1CCN(S(=O)(=O)c2ccc3[nH]ncc3c2)CC1)[C@H](C)c1ccccc1	fold change (FC) [3]: 12
5.52	81	CCN(Cc1ccccc1)C(=O)C1CCN(S(=O)(=O)c2ccc3nsnc3c2)CC1	
5.80	77	CCN(Cc1cccc(Cl)c1)C(=O)C1CCN(S(=O)(=O)c2ccc3cn[nH]c3c2)CC1	
6.82	100	CCC(C)N(Cc1ccccc1C(F)(F)F)C(=O)C1CCN(S(=O)(=O)c2ccc3[nH]ncc3c2)CC1 (stereo unspecified)	
5.74	84	O=C(C1CCN(S(=O)(=O)c2ccc3[nH]ncc3c2)CC1)N(Cc1ccccc1C(F)(F)F)C1CCC1	
6.12	87	CCN(C(=O)C1CCN(S(=O)(=O)c2ccc3cn[nH]c3c2)CC1)[C@H](C)c1ccccc1	
5.68	84	CCN(Cc1ccccc1F)C(=O)C1CCN(S(=O)(=O)c2ccc3cn[nH]c3c2)CC1	
6.06	103	CCN(Cc1ccccc1C)C(=O)C1CCN(S(=O)(=O)c2ccc3cn[nH]c3c2)CC1	
6.92	102	O=C(C1CCN(S(=O)(=O)c2ccc3[nH]ncc3c2)CC1)N(Cc1ccccc1C(F)(F)F)CC1CC1	CLint scaled [5]: > 500 mL/min/kg
5.51	77	CCN(Cc1ccccc1)C(=O)C1CCN(S(=O)(=O)c2cccc(OC)c2)CC1	
5.89	95	O=C(C1CCN(S(=O)(=O)c2ccc3[nH]ncc3c2)CC1)N(CCF)Cc1ccccc1C(F)(F)F	
5.74	79	C=CCN(Cc1ccccc1C(F)(F)F)C(=O)C1CCN(S(=O)(=O)c2ccc3[nH]ncc3c2)CC1	
6.19	93	CCN(Cc1ccccc1Cl)C(=O)C1CCN(S(=O)(=O)c2ccc3cn[nH]c3c2)CC1	
5.62	80	CCN(Cc1ccccc1)C(=O)C1CCN(S(=O)(=O)c2ccc3occc3c2)CC1	
6.80	94	CCCN(Cc1ccccc1C(F)(F)F)C(=O)C1CCN(S(=O)(=O)c2ccc3[nH]ncc3c2)CC1	
6.89	103	O=C(C1CCN(S(=O)(=O)c2ccc3[nH]ncc3c2)CC1)N(Cc1ccccc1C(F)(F)F)CC1CCC1	CLint scaled [5]: > 500 mL/min/kg
5.59	85	CCN(Cc1cccc(OC)c1)C(=O)C1CCN(S(=O)(=O)c2ccc3cn[nH]c3c2)CC1	
6.92	104	CC(C)(C)CN(Cc1ccccc1C(F)(F)F)C(=O)C1CCN(S(=O)(=O)c2ccc3[nH]ncc3c2)CC1	CLint scaled [5]: > 500 mL/min/kg

Continued, molecule first:

SMILES	pEC50 [1]	%max [2] [%]	other results
CCN(Cc1ccccc1)C(=O)C1CCN(S(=O)(=O)c2ccccn2)CC1	< 5.00		
CCN(Cc1ccccc1)C(=O)C1CCN(S(=O)(=O)c2ccc3cccnc3c2)CC1	< 5.00	66	
CCN(Cc1ccccc1)C(=O)C1CCN(S(=O)(=O)c2ccc3c(c2)OCCO3)CC1			fold change (FC) [3]: 2.3
CCN(Cc1ccccc1)C(=O)C1CCN(S(=O)(=O)c2ccc(C(F)(F)F)nc2)CC1	< 5.00		
CCN(C(=O)C1CCN(S(=O)(=O)c2ccc(OC)cc2)CC1)[C@@H](C)c1ccccc1			EC50 [1]: Not Active
CC(C)N(Cc1ccccc1C(F)(F)F)C(=O)C1CCN(S(=O)(=O)c2ccc3[nH]ncc3c2)CC1	< 5.00	54	
CCN(Cc1ccccc1)C(=O)C1CCN(S(=O)(=O)c2ccc(OC)c(OC)c2)CC1	< 5.00	57	
O=C(C1CCN(S(=O)(=O)c2ccc3[nH]ncc3c2)CC1)N(CCO)Cc1ccccc1C(F)(F)F	< 5.00	60	
CCN(C(=O)C1CCN(S(=O)(=O)c2ccc(OC)cc2)CC1)[C@H](C)c1ccccc1	6.01	90	fold change (FC) [3]: 7
CCN(Cc1ccccc1)C(=O)C1CCN(S(=O)(=O)c2ccccc2OC)CC1	< 5.00		
CCN(Cc1ccccc1)C(=O)C1CCN(S(=O)(=O)c2cccnc2)CC1	< 5.00		
CCN(C(=O)C1CCN(S(=O)(=O)c2ccc3c(c2)CCC3)CC1)[C@H](C)c1ccccc1	6.14	97	
CCN(C(=O)C1CCN(S(=O)(=O)c2ccc3occc3c2)CC1)[C@H](C)c1ccccc1	6.03	80	
CCN(Cc1ccccc1)C(=O)C1CCN(S(=O)(=O)c2cccc3nsnc23)CC1	< 5.00		
O=C(C1CCN(S(=O)(=O)c2ccc3[nH]ncc3c2)CC1)N(Cc1ccccc1C(F)(F)F)C1CC1			EC50 [1]: Not Active
CCN(Cc1ccccc1)C(=O)C1CCN(S(=O)(=O)c2c(C)noc2C)CC1	< 5.00		
CN1[C@@H]2CC[C@H]1C[C@@H](OC(=O)C(CO)c1ccccc1)C2 (stereo partly specified)			%max [4]: 1.8%
CCN(Cc1ccccc1)C(=O)C1CCN(S(=O)(=O)c2ccc(C)s2)CC1	< 5.00	64	
CCN(Cc1ccc(C(F)(F)F)cc1)C(=O)C1CCN(S(=O)(=O)c2ccc3cn[nH]c3c2)CC1			EC50 [1]: Not Active
CCN(Cc1ccccc1)C(=O)C1CCN(S(=O)(=O)c2cccc3c2OCCO3)CC1	< 5.00	53	
CCN(Cc1ccc(F)cc1)C(=O)C1CCN(S(=O)(=O)c2ccc3cn[nH]c3c2)CC1	< 5.00	55	
CCN(Cc1ccccc1)C(=O)C1CCN(S(=O)(=O)c2ccncc2)CC1	< 5.00		
CCN(Cc1ccccc1)C(=O)C1CCN(S(=O)(=O)c2ccccc2)CC1	5.21	69	
CCN(Cc1ccccc1)C(=O)C1CCN(S(=O)(=O)c2c[nH]cn2)CC1	< 5.00		
CCN(C(=O)C1CCN(S(=O)(=O)c2ccc3c(c2)CCO3)CC1)[C@H](C)c1ccccc1	5.95	88	
